Results taken from ChEMBL document CHEMBL4689842, “EUbOPEN Chemogenomics Library wave 1” (2021).
Values joined by “and” are separate entries in the source; they are usually repeats but may differ in a detail not shown here. Identical values can stand only once.

Test system: U2OS
Assay: Multiplex assay against U2OS
Assay type: toxicity, cell-based
Settings: human
Summary of the method: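 With compound added, live cells were imaged on a CQ1 microscope at 37°C and 5% CO2; staining with Hoechst33342, BioTracker Green Microtubule Cytoskeleton Dye, MitoTracker Red and Annexin V Alexa Fluor 680 had been done at seeding. The CellPathfinder machine-learning gating scheme split cells into Hoechst high-intensity objects or normal cells, normal cells into healthy, pyknosed or fragmented nuclei, and pyknosed cells into mitotic or apoptotic. The tubulin, mitochondrial-mass and membrane-permeability phenotypes are per cents of healthy-nucleus cells.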

[1] = 12 h, 1 µM, compound concentration 1 uM, replicate 1
[2] = 12 h, 1 µM, compound concentration 1 uM, replicate 2
[3] = 12 h, 10 µM, compound concentration 10 uM, replicate 1
[4] = 12 h, 10 µM, compound concentration 10 uM, replicate 2
[5] = 24 h, 1 µM, compound concentration 1 uM, replicate 1
[6] = 24 h, 1 µM, compound concentration 1 uM, replicate 2
[7] = 24 h, 10 µM, compound concentration 10 uM, replicate 1
[8] = 24 h, 10 µM, compound concentration 10 uM, replicate 2
[9] = 48 h, 1 µM, compound concentration 1 uM, replicate 1
[10] = 48 h, 1 µM, compound concentration 1 uM, replicate 2
[11] = 48 h, 10 µM, compound concentration 10 uM, replicate 1
[12] = 48 h, 10 µM, compound concentration 10 uM, replicate 2

CC[C@@]1(O)C(=O)OCc2c1cc1n(c2=O)Cc2cc3ccccc3nc2-1 [CAMPTOTHECIN]
Population Healthy Nuclei (%) [1]: 34% and 42% and 78%
Population Membrane Permeable-Phenotype (%) [1]: 11% and 13% and 14%
Population Mitochondria Different-Phenotype (%) [1]: 25% and 31% and 35%
Population Normal (%) [1]: 48% and 90%
Population Pyknosed Nuclei (%) [1]: 13% and 7%
Population Tubulin-Different-Phenotype (%) [1]: 20% and 33%
Population Apoptotic (%) [2]: 22% and 36% and 16%
Population Fragmented Nuclei (%) [2]: 62% and 59% and 26%
Population Healthy Nuclei (%) [2]: 25% and 24% and 65%
Population Hoechst High Intensity Objects (%) [2]: 62% and 50% and 28%
Population Membrane Permeable-Phenotype (%) [2]: 10% and 9%
Population Mitochondria Different-Phenotype (%) [2]: 45% and 38% and 22%
Population Mitotic Cells (%) [2]: 77% and 64% and 83%
Population Normal (%) [2]: 37% and 49% and 71%
Population Pyknosed Nuclei (%) [2]: 12% and 15%
Population Apoptotic (%) [3]: 47%
Population Fragmented Nuclei (%) [3]: 13%
Population Healthy Nuclei (%) [3]: 74%
Population Hoechst High Intensity Objects (%) [3]: 6%
Population Membrane Permeable-Phenotype (%) [3]: 16%
Population Mitochondria Different-Phenotype (%) [3]: 24%
Population Mitotic Cells (%) [3]: 52%
Population Normal (%) [3]: 93%
Population Pyknosed Nuclei (%) [3]: 11%
Population Tubulin-Different-Phenotype (%) [3]: 31%
Total Cell Count [3]: 161
Population Apoptotic (%) [4]: 18%
Population Fragmented Nuclei (%) [4]: 20%
Population Healthy Nuclei (%) [4]: 68%
Population Hoechst High Intensity Objects (%) [4]: 19%
Population Membrane Permeable-Phenotype (%) [4]: 13%
Population Mitochondria Different-Phenotype (%) [4]: 32%
Population Mitotic Cells (%) [4]: 81%
Population Normal (%) [4]: 80%
Population Pyknosed Nuclei (%) [4]: 10%
Population Tubulin-Different-Phenotype (%) [4]: 38%
Total Cell Count [4]: 131
Population Apoptotic (%) [5]: 63% and 75% and 77%
Population Healthy Nuclei (%) [5]: 26% and 28% and 72%
Population Membrane Permeable-Phenotype (%) [5]: 36% and 32% and 15%
Population Mitochondria Different-Phenotype (%) [5]: 58% and 57% and 35%
Population Mitotic Cells (%) [5]: 36% and 24% and 22%
Population Normal (%) [5]: 43% and 46% and 91%
Population Pyknosed Nuclei (%) [5]: 15% and 18%
Population Tubulin-Different-Phenotype (%) [5]: 38% and 42% and 40%
Population Apoptotic (%) [6]: 54% and 62% and 80%
Population Fragmented Nuclei (%) [6]: 63% and 22%
Population Hoechst High Intensity Objects (%) [6]: 59% and 27%
Population Mitochondria Different-Phenotype (%) [6]: 54% and 50% and 33%
Population Mitotic Cells (%) [6]: 45% and 37% and 20%
Population Normal (%) [6]: 40% and 72%
Population Pyknosed Nuclei (%) [6]: 21% and 11%
Population Apoptotic (%) [7]: 80%
Population Fragmented Nuclei (%) [7]: 21%
Population Healthy Nuclei (%) [7]: 65%
Population Hoechst High Intensity Objects (%) [7]: 5%
Population Membrane Permeable-Phenotype (%) [7]: 14%
Population Mitochondria Different-Phenotype (%) [7]: 41%
Population Mitotic Cells (%) [7]: 20%
Population Normal (%) [7]: 94%
Population Pyknosed Nuclei (%) [7]: 13%
Population Tubulin-Different-Phenotype (%) [7]: 37%
Total Cell Count [7]: 157
Population Apoptotic (%) [8]: 90%
Population Fragmented Nuclei (%) [8]: 25%
Population Healthy Nuclei (%) [8]: 64%
Population Hoechst High Intensity Objects (%) [8]: 10%
Population Membrane Permeable-Phenotype (%) [8]: 17%
Population Mitochondria Different-Phenotype (%) [8]: 35%
Population Mitotic Cells (%) [8]: 9%
Population Normal (%) [8]: 89%
Population Pyknosed Nuclei (%) [8]: 11%
Population Tubulin-Different-Phenotype (%) [8]: 42%
Total Cell Count [8]: 112

CS(=O)(=O)N1CCCC(NC(=O)[C@H](CCC2CCCCC2)NC(=O)c2ccc(CNc3ncnc4c3nnn4-c3ccccc3)cc2)C1 (stereo partly specified) [SR-301]
Population Apoptotic (%) [1]: 27% and 50% and 35%
Population Fragmented Nuclei (%) [1]: 13% and 7%
Population Healthy Nuclei (%) [1]: 74% and 76% and 79%
Population Hoechst High Intensity Objects (%) [1]: 5% and 4% and 3%
Population Membrane Permeable-Phenotype (%) [1]: 7% and 4% and 3%
Population Mitochondria Different-Phenotype (%) [1]: 11% and 9% and 8%
Population Mitotic Cells (%) [1]: 72% and 50% and 64%
Population Normal (%) [1]: 94% and 95% and 96%
Population Pyknosed Nuclei (%) [1]: 12% and 13%
Total Cell Count [1]: 200 and 294 and 192
Population Apoptotic (%) [2]: 25% and 63% and 33%
Population Fragmented Nuclei (%) [2]: 14% and 11%
Population Healthy Nuclei (%) [2]: 81% and 70% and 89%
Population Hoechst High Intensity Objects (%) [2]: 19% and 13%
Population Membrane Permeable-Phenotype (%) [2]: 10% and 2%
Population Mitochondria Different-Phenotype (%) [2]: 20% and 14% and 10%
Population Mitotic Cells (%) [2]: 75% and 36% and 66%
Population Normal (%) [2]: 80% and 86%
Population Tubulin-Different-Phenotype (%) [2]: 21% and 19% and 12%
Total Cell Count [2]: 135 and 58 and 69
Population Apoptotic (%) [3]: 81% and 62% and 53%
Population Fragmented Nuclei (%) [3]: 21% and 23% and 11%
Population Healthy Nuclei (%) [3]: 27% and 44% and 78%
Population Hoechst High Intensity Objects (%) [3]: 10% and 5%
Population Mitochondria Different-Phenotype (%) [3]: 39% and 28% and 22%
Population Mitotic Cells (%) [3]: 18% and 37% and 46%
Population Normal (%) [3]: 89% and 94%
Population Tubulin-Different-Phenotype (%) [3]: 39% and 52% and 28%
Total Cell Count [3]: 202 and 154 and 295
Population Apoptotic (%) [4]: 80% and 75% and 41%
Population Fragmented Nuclei (%) [4]: 39% and 27%
Population Healthy Nuclei (%) [4]: 20% and 25% and 58%
Population Hoechst High Intensity Objects (%) [4]: 4% and 2%
Population Membrane Permeable-Phenotype (%) [4]: 61% and 54% and 30%
Population Mitochondria Different-Phenotype (%) [4]: 66% and 54% and 34%
Population Mitotic Cells (%) [4]: 20% and 25% and 58%
Population Normal (%) [4]: 95% and 97%
Population Pyknosed Nuclei (%) [4]: 39% and 47% and 20%
Population Tubulin-Different-Phenotype (%) [4]: 55% and 54% and 34%
Total Cell Count [4]: 89 and 86 and 105
Population Apoptotic (%) [5]: 47% and 48%
Population Fragmented Nuclei (%) [5]: 10% and 5%
Population Healthy Nuclei (%) [5]: 82% and 75%
Population Hoechst High Intensity Objects (%) [5]: 3% and 0%
Population Membrane Permeable-Phenotype (%) [5]: 5% and 3% and 2%
Population Mitochondria Different-Phenotype (%) [5]: 6% and 8%
Population Mitotic Cells (%) [5]: 52% and 51%
Population Normal (%) [5]: 96% and 99%
Population Pyknosed Nuclei (%) [5]: 14% and 7%
Total Cell Count [5]: 350 and 199 and 225
Population Fragmented Nuclei (%) [6]: 12% and 7%
Population Healthy Nuclei (%) [6]: 78% and 80% and 86%
Population Membrane Permeable-Phenotype (%) [6]: 7% and 6%
Population Mitochondria Different-Phenotype (%) [6]: 20% and 10%
Population Mitotic Cells (%) [6]: 87% and 60% and 55%
Population Normal (%) [6]: 80% and 95%
Population Pyknosed Nuclei (%) [6]: 9% and 12% and 6%
Population Tubulin-Different-Phenotype (%) [6]: 13% and 26% and 14%
Total Cell Count [6]: 148 and 64 and 84
Population Apoptotic (%) [7]: 96% and 87% and 65%
Population Healthy Nuclei (%) [7]: 25% and 39% and 75%
Population Mitochondria Different-Phenotype (%) [7]: 29% and 16% and 13%
Population Normal (%) [7]: 89% and 92% and 96%
Population Pyknosed Nuclei (%) [7]: 39% and 38% and 13%
Population Tubulin-Different-Phenotype (%) [7]: 37% and 63% and 44%
Total Cell Count [7]: 235 and 159 and 307
Population Apoptotic (%) [8]: 91% and 94% and 89%
Population Fragmented Nuclei (%) [8]: 25% and 32% and 19%
Population Hoechst High Intensity Objects (%) [8]: 15% and 21% and 9%
Population Mitotic Cells (%) [8]: 8% and 5% and 10%
Population Normal (%) [8]: 84% and 78% and 90%
Population Pyknosed Nuclei (%) [8]: 49% and 50% and 21%
Total Cell Count [8]: 98 and 89 and 110
Population Apoptotic (%) [9]: 58% and 30%
Population Fragmented Nuclei (%) [9]: 3%
Population Healthy Nuclei (%) [9]: 84% and 87%
Population Hoechst High Intensity Objects (%) [9]: 1% and 0%
Population Membrane Permeable-Phenotype (%) [9]: 2% and 1%
Population Mitochondria Different-Phenotype (%) [9]: 9% and 7%
Population Mitotic Cells (%) [9]: 41% and 69% and 74%
Population Normal (%) [9]: 98% and 99%
Population Pyknosed Nuclei (%) [9]: 7%
Total Cell Count [9]: 208 and 559 and 312
Population Apoptotic (%) [10]: 38% and 21% and 25%
Population Fragmented Nuclei (%) [10]: 4% and 7% and 9%
Population Healthy Nuclei (%) [10]: 83% and 76%
Population Membrane Permeable-Phenotype (%) [10]: 7% and 3%
Population Mitochondria Different-Phenotype (%) [10]: 13% and 8% and 12%
Population Mitotic Cells (%) [10]: 61% and 78% and 75%
Population Normal (%) [10]: 92% and 96% and 85%
Population Pyknosed Nuclei (%) [10]: 12% and 8% and 13%
Total Cell Count [10]: 84 and 114 and 231
Population Apoptotic (%) [11]: 92% and 85% and 62%
Population Mitochondria Different-Phenotype (%) [11]: 17% and 14% and 9%
Population Normal (%) [11]: 89% and 91% and 96%
Population Tubulin-Different-Phenotype (%) [11]: 37% and 75% and 53%
Total Cell Count [11]: 372 and 170 and 387
Population Apoptotic (%) [12]: 96% and 100% and 84%
Population Fragmented Nuclei (%) [12]: 23% and 17% and 12%
Population Healthy Nuclei (%) [12]: 38% and 68%
Population Membrane Permeable-Phenotype (%) [12]: 85% and 44%
Population Mitochondria Different-Phenotype (%) [12]: 81% and 74% and 35%
Population Mitotic Cells (%) [12]: 3% and 0% and 15%
Population Normal (%) [12]: 76% and 80% and 92%
Population Pyknosed Nuclei (%) [12]: 38% and 30% and 19%
Population Tubulin-Different-Phenotype (%) [12]: 81% and 82% and 30%
Total Cell Count [12]: 84 and 107 and 142
